# Data taken from ChEMBL document CHEMBL1146234, “Synthesis and biological evaluation of N-pyrazolyl-N'-alkyl/benzyl/phenylureas: a new class of potent inhibitors of interleukin 8-induced neutrophil chemotaxis” (J Med Chem, 2007).
# The source made the active and inactive calls. The calls are words filed in the database; no cut-off is given here.
# Experiments:
# [1] = tested on: Neutrophil; assay: Cytotoxicity against human neutrophils assessed as viable cells after 2 hrs; assay type: functional; set-up: concentration or dose not given beside the values
# Summary of the method: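 Human neutrophils (2 × 10⁶/mL) from healthy donors were incubated 2 h at 37 °C under CO₂ in HBSS:PBS (3:1) with 1 mg/mL BSA, with compounds. Membrane integrity was read by fluorescein diacetate/ethidium bromide staining for 10 min at room temperature, under UV dark-field microscopy. Green cells were scored viable; red nuclei were scored necrotic.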
# [2] = biological target: Tyrosine-protein kinase HCK (Homo sapiens) (UniProt P08631); assay: Binding affinity to Hck
# [3] = tested on: Neutrophil; assay: Inhibition of fMLP-induced neutrophil chemotaxis after 45 mins by Boyden chamber assay; assay type: functional, cell-based; conditions: Homo sapiens
# Summary of the method: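 Leading-front Boyden assay with donor neutrophils. Cells were preincubated 15 min at room temperature ± compound. Then 4 × 10⁵ cells were placed above a 3 µm cellulose ester filter, with IL8 or fMLP below. After 45 min at 37 °C, filters were hematoxylin-stained and the leading-front distance was read at ×400, 5 fields per filter, in duplicate. Net migration = stimulated minus spontaneous. IC₅₀ came from nonlinear regression, ≥3 experiments.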
# [4] = biological target: T1, C-C chemokine receptor type 3 (Homo sapiens) (UniProt P51677); assay: Binding affinity to CCR3
# T1 sequence (whole entry): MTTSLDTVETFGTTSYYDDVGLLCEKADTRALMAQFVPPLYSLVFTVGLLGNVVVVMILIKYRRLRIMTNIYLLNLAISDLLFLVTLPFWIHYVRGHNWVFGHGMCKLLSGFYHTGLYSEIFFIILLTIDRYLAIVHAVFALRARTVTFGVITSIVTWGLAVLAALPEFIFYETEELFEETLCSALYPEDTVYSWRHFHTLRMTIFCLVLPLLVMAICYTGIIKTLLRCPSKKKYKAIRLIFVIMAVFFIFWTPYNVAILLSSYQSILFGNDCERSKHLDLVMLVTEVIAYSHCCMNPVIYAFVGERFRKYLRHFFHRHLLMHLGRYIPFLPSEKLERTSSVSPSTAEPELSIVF
# [5] = biological target: T2, Mitogen-activated protein kinase 13 (Homo sapiens) (UniProt O15264); assay: Binding affinity p38delta
# T2 sequence (whole entry): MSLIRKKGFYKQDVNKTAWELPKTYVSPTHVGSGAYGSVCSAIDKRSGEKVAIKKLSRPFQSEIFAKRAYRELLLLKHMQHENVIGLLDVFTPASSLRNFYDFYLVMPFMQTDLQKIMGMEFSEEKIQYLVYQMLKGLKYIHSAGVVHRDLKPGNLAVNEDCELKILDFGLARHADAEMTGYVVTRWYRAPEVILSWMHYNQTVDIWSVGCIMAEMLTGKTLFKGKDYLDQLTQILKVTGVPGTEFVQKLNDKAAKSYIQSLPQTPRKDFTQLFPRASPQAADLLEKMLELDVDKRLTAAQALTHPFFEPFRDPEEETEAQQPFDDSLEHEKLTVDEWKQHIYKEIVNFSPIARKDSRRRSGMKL
# [6] = biological target: Mitogen-activated protein kinase 1 (Homo sapiens) (UniProt P28482); assay: Binding affinity to ERK2
# [7] = biological target: T3, C-X-C chemokine receptor type 1 (Homo sapiens) (UniProt P25024); assay: Binding affinity to CXCR1
# T3 sequence (whole entry): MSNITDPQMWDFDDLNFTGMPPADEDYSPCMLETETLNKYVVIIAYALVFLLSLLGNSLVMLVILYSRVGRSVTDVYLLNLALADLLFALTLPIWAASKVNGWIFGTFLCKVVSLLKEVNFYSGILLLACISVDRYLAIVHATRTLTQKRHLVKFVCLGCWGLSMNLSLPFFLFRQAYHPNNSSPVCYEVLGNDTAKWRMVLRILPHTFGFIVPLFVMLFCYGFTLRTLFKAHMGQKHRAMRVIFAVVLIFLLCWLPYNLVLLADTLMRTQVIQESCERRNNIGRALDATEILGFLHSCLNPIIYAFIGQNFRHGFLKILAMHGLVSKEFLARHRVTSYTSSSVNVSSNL
# [8] = biological target: Tyrosine-protein kinase Fgr (Homo sapiens) (UniProt P09769); assay: Binding affinity to Fgr
# [9] = biological target: Mitogen-activated protein kinase 9 (Homo sapiens) (UniProt P45984); assay: Binding affinity to JNK2
# [10] = biological target: T4, Tyrosine-protein kinase ZAP-70 (Homo sapiens) (UniProt P43403); assay: Binding affinity to Zap70
# T4 sequence (whole entry): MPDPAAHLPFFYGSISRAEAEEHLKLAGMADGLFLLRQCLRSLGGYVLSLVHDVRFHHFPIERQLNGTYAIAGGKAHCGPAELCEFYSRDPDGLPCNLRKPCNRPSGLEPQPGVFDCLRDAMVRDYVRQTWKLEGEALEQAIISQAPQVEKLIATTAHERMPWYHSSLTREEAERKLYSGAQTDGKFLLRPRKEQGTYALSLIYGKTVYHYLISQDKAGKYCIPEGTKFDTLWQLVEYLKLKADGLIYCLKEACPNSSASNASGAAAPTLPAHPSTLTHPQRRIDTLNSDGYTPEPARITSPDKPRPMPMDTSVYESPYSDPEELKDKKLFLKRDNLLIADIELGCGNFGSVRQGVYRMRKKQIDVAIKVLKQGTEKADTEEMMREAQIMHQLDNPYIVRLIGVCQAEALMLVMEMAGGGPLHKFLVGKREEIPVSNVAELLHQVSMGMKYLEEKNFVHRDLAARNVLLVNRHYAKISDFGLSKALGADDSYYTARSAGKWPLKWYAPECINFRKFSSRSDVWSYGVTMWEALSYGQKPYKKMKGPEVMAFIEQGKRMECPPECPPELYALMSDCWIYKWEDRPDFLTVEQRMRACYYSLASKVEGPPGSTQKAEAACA
# [11] = biological target: C-C chemokine receptor type 2 (Homo sapiens) (UniProt P41597); assay: Binding affinity to CCR2
# [12] = biological target: T5, C-X-C chemokine receptor type 2 (Homo sapiens) (UniProt P25025); assay: Binding affinity to CXCR2
# T5 sequence (whole entry): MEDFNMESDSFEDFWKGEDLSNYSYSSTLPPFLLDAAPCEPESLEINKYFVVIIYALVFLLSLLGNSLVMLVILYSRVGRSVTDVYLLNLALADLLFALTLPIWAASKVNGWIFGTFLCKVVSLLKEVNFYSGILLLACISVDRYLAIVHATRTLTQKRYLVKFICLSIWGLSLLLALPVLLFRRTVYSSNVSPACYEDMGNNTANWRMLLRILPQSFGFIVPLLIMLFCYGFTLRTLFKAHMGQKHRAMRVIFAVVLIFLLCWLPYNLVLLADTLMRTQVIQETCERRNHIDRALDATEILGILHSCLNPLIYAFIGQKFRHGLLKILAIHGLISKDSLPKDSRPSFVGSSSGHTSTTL
# Mitogen-activated protein kinase 1 (Homo sapiens), sequence (P28482 whole entry): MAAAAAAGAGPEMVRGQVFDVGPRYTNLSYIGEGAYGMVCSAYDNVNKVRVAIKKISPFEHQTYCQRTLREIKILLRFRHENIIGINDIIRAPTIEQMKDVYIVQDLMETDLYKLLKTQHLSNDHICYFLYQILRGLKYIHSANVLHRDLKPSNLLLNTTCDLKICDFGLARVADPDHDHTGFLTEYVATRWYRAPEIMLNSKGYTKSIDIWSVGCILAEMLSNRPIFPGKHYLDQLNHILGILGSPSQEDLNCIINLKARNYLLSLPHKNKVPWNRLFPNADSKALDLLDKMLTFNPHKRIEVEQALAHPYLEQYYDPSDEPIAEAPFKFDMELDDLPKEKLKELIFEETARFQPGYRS
# Mitogen-activated protein kinase 9 (Homo sapiens), sequence (P45984 whole entry, looked up): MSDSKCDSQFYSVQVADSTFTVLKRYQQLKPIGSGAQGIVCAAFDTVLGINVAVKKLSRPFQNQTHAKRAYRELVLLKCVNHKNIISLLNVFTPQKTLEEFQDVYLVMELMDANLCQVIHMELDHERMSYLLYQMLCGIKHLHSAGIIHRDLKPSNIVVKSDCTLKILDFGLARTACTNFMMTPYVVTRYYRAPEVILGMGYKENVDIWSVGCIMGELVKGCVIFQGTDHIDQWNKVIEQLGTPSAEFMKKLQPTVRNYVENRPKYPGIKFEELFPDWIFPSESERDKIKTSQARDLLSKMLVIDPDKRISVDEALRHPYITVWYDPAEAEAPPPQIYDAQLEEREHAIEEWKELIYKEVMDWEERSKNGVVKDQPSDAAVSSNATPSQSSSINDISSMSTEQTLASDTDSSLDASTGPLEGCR
# Tyrosine-protein kinase HCK (Homo sapiens), sequence (P08631 2-526 limits assumed): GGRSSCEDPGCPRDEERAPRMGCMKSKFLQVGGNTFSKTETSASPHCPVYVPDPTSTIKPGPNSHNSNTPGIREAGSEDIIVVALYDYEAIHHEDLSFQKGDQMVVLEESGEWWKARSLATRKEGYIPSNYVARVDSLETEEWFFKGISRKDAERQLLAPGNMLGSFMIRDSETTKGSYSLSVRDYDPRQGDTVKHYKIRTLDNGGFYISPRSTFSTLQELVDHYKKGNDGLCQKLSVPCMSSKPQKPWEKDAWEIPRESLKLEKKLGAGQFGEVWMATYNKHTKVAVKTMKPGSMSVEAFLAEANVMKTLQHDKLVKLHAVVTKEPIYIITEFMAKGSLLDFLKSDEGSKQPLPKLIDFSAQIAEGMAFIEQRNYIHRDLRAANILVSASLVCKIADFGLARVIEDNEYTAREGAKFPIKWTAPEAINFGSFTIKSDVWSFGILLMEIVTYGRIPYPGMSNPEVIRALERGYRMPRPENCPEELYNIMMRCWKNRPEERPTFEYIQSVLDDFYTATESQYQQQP
# C-C chemokine receptor type 2 (Homo sapiens), sequence (P41597 whole entry, looked up): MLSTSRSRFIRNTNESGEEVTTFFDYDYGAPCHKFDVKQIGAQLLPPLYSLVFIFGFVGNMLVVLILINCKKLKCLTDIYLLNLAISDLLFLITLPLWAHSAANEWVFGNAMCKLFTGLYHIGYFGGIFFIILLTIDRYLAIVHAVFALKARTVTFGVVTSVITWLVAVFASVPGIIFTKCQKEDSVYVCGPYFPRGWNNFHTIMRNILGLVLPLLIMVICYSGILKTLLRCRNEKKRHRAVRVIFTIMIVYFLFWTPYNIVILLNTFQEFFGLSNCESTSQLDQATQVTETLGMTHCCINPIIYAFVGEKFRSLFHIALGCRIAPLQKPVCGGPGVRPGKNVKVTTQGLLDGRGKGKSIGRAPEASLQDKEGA
# Tyrosine-protein kinase Fgr (Homo sapiens), sequence (P09769 2-529 limits assumed): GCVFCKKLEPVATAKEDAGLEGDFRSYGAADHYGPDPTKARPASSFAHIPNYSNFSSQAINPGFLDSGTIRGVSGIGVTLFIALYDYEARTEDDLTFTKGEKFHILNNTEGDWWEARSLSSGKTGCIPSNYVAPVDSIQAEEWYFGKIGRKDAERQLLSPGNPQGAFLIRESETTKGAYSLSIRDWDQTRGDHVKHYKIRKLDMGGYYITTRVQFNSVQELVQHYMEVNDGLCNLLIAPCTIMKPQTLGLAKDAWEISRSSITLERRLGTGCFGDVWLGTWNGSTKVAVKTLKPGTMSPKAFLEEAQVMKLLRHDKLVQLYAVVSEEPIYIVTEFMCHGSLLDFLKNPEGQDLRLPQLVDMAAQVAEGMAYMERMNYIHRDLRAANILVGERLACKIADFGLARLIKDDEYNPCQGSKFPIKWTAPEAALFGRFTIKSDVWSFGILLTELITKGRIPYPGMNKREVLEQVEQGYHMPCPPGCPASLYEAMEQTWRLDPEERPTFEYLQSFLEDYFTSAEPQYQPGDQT
Compound,Activity [1] [%],Activity [2],Activity [3],Activity [4],Activity [5],Activity [6],Activity [7],Activity [8],Activity [9],Activity [10],Activity [11],Activity [12]
CCOC(=O)c1cnn(CC(O)c2ccccc2)c1NC(=O)NCc1ccccc1 (stereo unspecified),90,inactive,inactive,inactive,inactive,inactive,inactive,inactive,inactive,inactive,inactive,inactive
CCOC(=O)c1cnn(CC(O)c2ccccc2)c1NC(=O)Nc1ccccc1 (stereo unspecified),90,inactive,inactive,inactive,inactive,inactive,inactive,inactive,inactive,inactive,inactive,inactive
CCOC(=O)c1cnn(CC(O)c2ccccc2)c1NC(=O)NC(C)C (stereo unspecified),90,inactive,inactive,inactive,inactive,inactive,inactive,inactive,inactive,inactive,inactive,inactive
